The record followed here is ChEMBL document CHEMBL3797056, “An evaluation of Minor Groove Binders as anti-Trypanosoma brucei brucei therapeutics” (Eur J Med Chem, 2016).

The IC50 is the point on the concentration scale where inhibition reaches its midpoint.

The nature of series [1]: Selectivity index, ratio of IC50 for HEK293 cells to IC50 for Trypanosoma brucei brucei Lister 427 bloodstream forms. The class given is toxicity, cell-based. The following applies: human, read-out: Ratio IC50.
Series [2] is described as follows: Drug uptake in Trypanosoma brucei brucei Lister 427 bloodstream forms nucleus at 50 uM after 2 hrs by FITC/DsRed staining based fluorescence microscopic analysis. The class given is ADME. The gist of the method: (§1)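 Parasites at 1 × 10^7 cells/mL exposed to 50 μM compound for 2 h at 37 °C, humidified 5% CO2. Washed in PBS, mixed 1:1 with 2% w/v low-melting agarose and spread under a coverslip for fluorescence microscopy.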

In series [3] the test system is Trypanosoma brucei brucei. Description: Binding affinity to kinetoplast DNA in Trypanosoma brucei brucei Lister 427 bloodstream forms at 50 uM after 2 hrs by FITC/DsRed staining based fluorescence microscopic analysis. The procedure, abridged:
as §1

The subject of series [4] is Trypanosoma brucei brucei. In words: Antitrypanosomal activity against Trypanosoma brucei brucei Lister 427 bloodstream forms incubated for 48 hrs by alamar blue assay. The settings on record: Lister 427, 48 h. The format is functional, organism-based. (Resazurin is reduced to fluorescent resorufin, in cell work by metabolically active cells.)
The subject of another series is HEK293. Description: Cytotoxicity against HEK293 cells assessed as growth inhibition after 72 hrs by alamar blue viability assay. The class given is cell-based. The settings on record: Homo sapiens, HEK293, 72 h. The procedure, abridged:
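HEK 293 cells kept in DMEM + 10% FBS at 37 °C, 5% CO2, harvested at 80% confluence, 2000 cells/well, equilibrated overnight. Serial compound dilutions for 72 h; puromycin positive control, 0.4% DMSO negative. […] Two experiments, duplicate points.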

Molecules are shown by their SMILES. Activity calls are given as the source filed them. No cut-off for these calls is given here.

For `CC(C)CCc1sc(NC(=O)c2cc(NC(=O)c3cc(/C=C/c4ccc([N+](=O)[O-])cc4)cn3C)cn2C)nc1C(=O)NCCN1CCOCC1`, the selectivity ratio in series [1] was greater than 1850.

Regarding `CN(C)c1ccc(/C=C/c2ccc(C(=O)Nc3cc(C(=O)Nc4cc(C(=O)NCCN5CCOCC5)n(C)c4)n(C)c3)cn2)cc1`, the Drug uptake result in series [2] is listed as “Active”. The result in series [3] was Active.

`COc1cccc(C(=N)Nc2cc(C(=O)Nc3cc(C(=O)Nc4nc(C(=O)NCCN5CCOCC5)c(C(C)C)s4)n(C)c3)n(C)c2)c1` gave a half-inhibitory concentration (IC50) in series [4] greater than 75 µM.

On to `Cn1cc(NC(=O)c2cc(NC(=O)c3cc(NC(=O)c4cc5ccccc5cn4)cn3C)cn2C)cc1C(=O)NCCCN1CCOCC1`, for which the half-maximal inhibitory concentration (IC50) in the series with HEK293 is greater than 20 µM. For the same molecule, the selectivity ratio in series [1] is greater than 2940.

In series [4], `Cn1cc(NC(=O)c2cc(NC(=O)c3cc(NC=O)cn3C)cn2C)cc1C(=O)NCCN1CCOCC1` had a half-inhibitory concentration (IC50) of 48 µM.

For `Cn1cc(NC(=O)c2cc(NC(=O)c3ccc(/C=C/c4ccc5nonc5c4)cc3)cn2C)cc1C(=O)NCCN1CCOCC1`, the IC50 in the series with HEK293 is greater than 20 µM. Moreover, the selectivity ratio in series [1] was greater than 1050.

Consider `CC(C)CCc1sc(NC(=O)c2cc(NC(=O)c3ccc(/C=C/c4ccc5ccccc5c4)cc3)cn2C)nc1C(=O)NCCN1CCOCC1`, for which the 50% inhibitory concentration (IC50) in the series with HEK293 was greater than 20 µM. In addition, the selectivity ratio in series [1] is greater than 500.

Consider `Cn1cc(NC(=O)c2cc(NC(=O)c3ccc(/C=C/c4ccc5nsnc5c4)cc3)cn2C)cc1C(=O)NCCN1CCOCC1`, for which, in the series with HEK293, the IC50 was greater than 20 µM. The selectivity ratio in series [1] is greater than 2740.
